According to ChEMBL document CHEMBL4622961, “Design, Synthesis, and Preliminary Immunological Studies of MUC1-Based Antitumor Vaccines Adjuvanted with R- and S-FSL-1” (2020):
Activity calls are given as the source filed them. No cut-off for these calls is given here.

Legend:
Peritoneal macrophage [1] = test: Adjuvanted-antitumor vaccine activity in C57BL/6 mouse peritoneal macrophages assessed as induction of IL-6 production after 24 hrs by ELISA; format: functional, cell-based
How it was run: (§1)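 Peritoneal macrophages were harvested from C57BL/6 mice and incubated with the adjuvanted vaccine constructs. IL-6 and IL-12 released into the culture supernatant were quantified against a PBS control. Values are given as mean ± SD.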

Peritoneal macrophage [2] = test: Adjuvanted-antitumor vaccine activity in C57BL/6 mouse peritoneal macrophages assessed as induction of IL-12 production after 24 hrs by ELISA; format: functional, cell-based; how it was run: as §1
Mus musculus [3] = test: Adjuvanted-antitumor vaccine activity in C57BL/6 mouse assessed as induction of IgG production in serum at 4 nmol, ip administered […] and measured after 1 week post last dose by ELISA; format: functional, organism-based
How it was run: (§2)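 Female C57BL/6 mice, immunized intraperitoneally on days 0, 14, 28 and 42 (PBS group as control). Sera were collected 1 week after the last dose. ELISA measured total IgG titer or the IgG1, IgG2b, IgG2c and IgG3 isotypes. Values are given as mean ± SD.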

Mus musculus [4] = test: Adjuvanted-antitumor vaccine activity in C57BL/6 mouse assessed as potentiation of MUC1 specific Th2 immune response by measuring increase in serum IgG1 level at 4 nmol, ip administered on […] and measured after 1 week post last dose by ELISA; format: functional, organism-based; how it was run: as §2
Mus musculus [5] = test: Aduvanted-antitumor vaccine activity in C57BL/6 mouse assessed as potentiation of MUC1 specific Th1 immune response by measuring increase in serum IgG2c level at 4 nmol, ip administered […] and measured after 1 week post last dose by ELISA; format: functional, organism-based; how it was run: as §2
Mus musculus [6] = test: Adjuvanted-antitumor vaccine activity in C57BL/6 mouse assessed as potentiation of MUC1 mediated immune response by measuring increase in serum IgG2b level at 4 nmol, ip administered on […] and measured after 1 week post last dose by ELISA; format: functional, organism-based; how it was run: as §2
Mus musculus [7] = test: Adjuvanted-antitumor vaccine activity in C57BL/6 mouse assessed as potentiation of MUC1 mediated immune response by measuring increase in serum IgG3 level at 4 nmol, ip administered on […] and measured after 1 week post last dose by ELISA; format: functional, organism-based; how it was run: as §2
Mus musculus [8] = test: Adjuvanted-antitumor vaccine activity in C57BL/6 mouse assessed as induction of MUC1-specific antisera production by measuring binding activity with MCF7 cells expressing MUC1 at 4 nmol, ip administered on […] and measured after 1 week post-last dose by incubating cells with compound-immunized mouse sera for 1 hr by FACS analysis; format: functional, organism-based
How it was run: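 Antisera were collected 1 week after the fourth ip immunization (days 0, 14, 28, 42) of female C57BL/6 mice. MUC1-expressing human breast cancer MCF-7 cells were incubated with the antisera, then with FITC-labelled goat anti-mouse antibody, and binding was read by flow cytometry. The PBS-immunized group served as control.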

Mus musculus [9] = test: Adjuvanted-antitumor vaccine activity in C57BL/6 mouse assessed as potentiation of Th1 mediated response by measuring increase in IFN-gamma level in splenocytes at 4 nmol, ip administered […] and measured after 1 week post-last dose by incubating splenocytes with MUC1 peptide for 48 hrs by ELISA; format: functional, organism-based
How it was run: (§3)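 Splenocytes came from female C57BL/6 mice immunized ip on days 0, 14, 28 and 42. They were restimulated in culture with MUC1 peptide (10 μg/mL), and IL-4, IL-6, IL-12 and IFN-γ were measured in the supernatants. A PBS-immunized group served as comparison.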

Mus musculus [10] = test: Adjuvanted-antitumor vaccine activity in C57BL/6 mouse assessed as potentiation of Th1 mediated response by measuring increase in IL-12 level in splenocytes at 4 nmol, ip administered on […] and measured after 1 weeks post-last dose by incubating splenocytes with MUC1 peptide for 48 hrs by ELISA; format: functional, organism-based; how it was run: as §3
Mus musculus [11] = test: Adjuvanted-antitumor vaccine activity in C57BL/6 mouse assessed as potentiation of Th2 mediated response by measuring increase in IL-6 level in splenocytes at 4 nmol, ip administered […] and measured after 1 weeks post-last dose by incubating splenocytes with MUC1 peptide for 48 hrs by ELISA; format: functional, organism-based; how it was run: as §3
Mus musculus [12] = test: Adjuvanted-antitumor vaccine activity in C57BL/6 mouse assessed as potentiation of Th2 mediated response by measuring increase in IL-4 level in splenocytes at 4 nmol, ip administered on […] and measured after 1 weeks post-last dose by incubating splenocytes with MUC1 peptide for 48 hrs by ELISA; format: functional, organism-based; how it was run: as §3
Mus musculus [13] = test: Adjuvanted-antitumor vaccine activity in C57BL/6 mouse assessed as potentiation of MUC1 specific Th2 immune response by measuring ratio of IgG1 to IgG2c in serum at 4 nmol, ip administered […] and measured after 1 week post last dose by ELISA; format: functional
How it was run: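 Sera from female C57BL/6 mice given ip doses on days 0, 14, 28 and 42 were taken 1 week after the last dose. IgG1 and IgG2c were measured by ELISA and expressed as an IgG1/IgG2c ratio; a ratio above 1 was read as a Th2-type response.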

Compound | Activity (Peritoneal macrophage [1]) | Activity (Peritoneal macrophage [2]) | Activity (Mus musculus [3]) | Activity (Mus musculus [4]) | Activity (Mus musculus [5]) | Activity (Mus musculus [6]) | Activity (Mus musculus [7]) | Activity (Mus musculus [8]) | Activity (Mus musculus [9]) | Activity (Mus musculus [10]) | Activity (Mus musculus [11]) | Activity (Mus musculus [12]) | Ratio (Mus musculus [13])
CCCCCCCCCCCCCCCC(=O)OC[C@@H](CSC[C@H](N)C(=O)NCC(=O)N[C@@H](CC(=O)O)C(=O)N1CCC[C@H]1C(=O)N[C@@H](CCCCN)C(=O)N[C@@H](Cc1c[nH]cn1)C(=O)N1CCC[C@H]1C(=O)N[C@@H](CCCCN)C(=O)N[C@@H](CO)C(=O)N[C@@H](Cc1ccccc1)C(=O)NCC(=O)NCC(=O)NCC(=O)N[C@@H](Cc1c[nH]cn1)C(=O)NCC(=O)N[C@H](C(=O)N[C@H](C(=O)N[C@@H](CO)C(=O)N[C@@H](C)C(=O)N1CCC[C@H]1C(=O)N[C@@H](CC(=O)O)C(=O)N[C@H](C(=O)N[C@@H](CCCNC(=N)N)C(=O)N1CCC[C@H]1C(=O)N[C@@H](C)C(=O)N1CCC[C@H]1C(=O)NCC(=O)N[C@@H](CO)C(=O)N[C@H](C(=O)N[C@@H](C)C(=O)N1CCC[C@H]1C(=O)N1CCC[C@H]1C(=O)N[C@@H](C)C(=O)O)[C@@H](C)O)[C@@H](C)O)[C@@H](C)O)C(C)C)OC(=O)CCCCCCCCCCCCCCC | Active | Active | Active | Active | Active | Active | Active | Active | Active | Active | Active | Active | >1
CCCCCCCCCCCCCCCC(=O)OC[C@H](CSC[C@H](N)C(=O)NCC(=O)N[C@@H](CC(=O)O)C(=O)N1CCC[C@H]1C(=O)N[C@@H](CCCCN)C(=O)N[C@@H](Cc1c[nH]cn1)C(=O)N1CCC[C@H]1C(=O)N[C@@H](CCCCN)C(=O)N[C@@H](CO)C(=O)N[C@@H](Cc1ccccc1)C(=O)NCC(=O)NCC(=O)NCC(=O)N[C@@H](Cc1c[nH]cn1)C(=O)NCC(=O)N[C@H](C(=O)N[C@H](C(=O)N[C@@H](CO)C(=O)N[C@@H](C)C(=O)N1CCC[C@H]1C(=O)N[C@@H](CC(=O)O)C(=O)N[C@H](C(=O)N[C@@H](CCCNC(=N)N)C(=O)N1CCC[C@H]1C(=O)N[C@@H](C)C(=O)N1CCC[C@H]1C(=O)NCC(=O)N[C@@H](CO)C(=O)N[C@H](C(=O)N[C@@H](C)C(=O)N1CCC[C@H]1C(=O)N1CCC[C@H]1C(=O)N[C@@H](C)C(=O)O)[C@@H](C)O)[C@@H](C)O)[C@@H](C)O)C(C)C)OC(=O)CCCCCCCCCCCCCCC | Active | Active | Active | Active | Active | Active | Active | Active | Active | Active | Active | Active | >1
